In ChEMBL document CHEMBL3259790, “In Vitro Membrane Permeation Studies and in Vivo Antinociception of Glycosylated Dmt(1)-DALDA Analogues” (ACS Med Chem Lett, 2014):
Where a SMILES comes first, the peptide text is derived from it. [ ]: non-standard residue; d: D form. The star is where a group is joined. X1 = OC[C@H]1O[C@@H](n2cc(C*)nn2)[C@H](O)[C@@H](O)[C@H]1O; Dmt = Cc1cc(O)cc(C)c1C[C@H](N)C(=O)O

Columns and labels:
[1] = test system: Mus musculus; assay: Antinociceptive activity in C57Bl6 mouse assessed as maximum possible effect of tail flick latency at 0.5 mg/kg, iv after 180 mins by tail-flick assay; format: functional
Summary of the method: (§1)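 C57Bl6 mice (23–25 g) were dosed intravenously at 0.5 mg/kg. Spinal antinociception was measured by tail-flick latency and expressed as %MPE. The response was tracked over time up to 180 min post-dose to find the time of peak effect.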

[2] = test system: Mus musculus; assay: Antinociceptive activity in iv dosed C57Bl6 mouse after 5 to 180 mins by hot plate test; format: functional
Summary of the method: (§2)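 Intravenous dosing in C57Bl6 mice (23–25 g), with antinociception monitored up to 180 min by hot plate (supraspinal) or tail-flick (spinal) and expressed as %MPE. ED50 in mg/kg came from standard nonlinear regression of the log dose–response curve.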

[3] = molecular target: Delta-type opioid receptor (Mus musculus, UniProt P32300); assay: Agonist activity at delta opioid receptor in mouse vas deferens
Summary of the method: (§3)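 Binding used rat brain membrane preparations, with MOR labelled by [3H]DAMGO and DOR by [3H]DSLET and read as displacement. Functional MOR activity was measured in isolated guinea pig ileum and DOR activity in isolated mouse vas deferens. Values are means of 3–4 experiments.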

[4] = test system: Mus musculus; assay: Antinociceptive activity in C57Bl6 mouse assessed as maximum possible effect at 0.5 mg/kg, iv after 180 mins by hot plate test; format: functional
Summary of the method: (§4)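 C57Bl6 mice (23–25 g body weight) received a single intravenous dose of 0.5 mg/kg. Supraspinal antinociception was measured by hot plate and expressed as %MPE. Readings were followed over time up to 180 min after dosing to give the time course and the time of peak effect.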

[5] = molecular target: Mu-type opioid receptor (Rattus norvegicus, UniProt P33535); assay: Displacement of [3H]DAMGO from mu opioid receptor in rat brain membranes; format: cell membranes, Membrane; summary of the method: as §3
[6] = test system: Mus musculus; assay: Antinociceptive activity in iv dosed C57Bl6 mouse assessed as tail flick latency after 5 to 180 mins by tail-flick assay; format: functional; summary of the method: as §2
[7] = test system: Mus musculus; assay: Antinociceptive activity in C57Bl6 mouse at 0.5 mg/kg, iv by hot plate test; format: functional, organism-based; set-up: dose 0.5 mg/kg; settings: TDE = time-dependent effect; summary of the method: as §4
[8] = molecular target: Mu-type opioid receptor (Cavia porcellus, UniProt P97266); assay: Agonist activity at mu opioid receptor in guinea pig ileum; format: tissue-based; summary of the method: as §3
[9] = test system: Plasma; assay: Drug degradation in human plasma up to 20 hrs; format: ADME, cell-free
[10] = molecular target: Delta-type opioid receptor (Rattus norvegicus, UniProt P33533); assay: Displacement of [3H]DSLET from delta opioid receptor in rat brain membranes; format: cell membranes, Membrane; summary of the method: as §3
[11] = test system: Mus musculus; assay: Antinociceptive activity in C57Bl6 mouse assessed as tail flick latency at 0.5 mg/kg, iv by tail-flick assay; format: functional, organism-based; set-up: dose 0.5 mg/kg; settings: TDE = time-dependent effect; summary of the method: as §1
[12] = test system: Mus musculus; assay: Antinociceptive activity in C57Bl6 mouse assessed as time of peak effect of tail flick latency at 0.5 mg/kg, iv by tail-flick assay; format: functional; summary of the method: as §1
[13] = Half life in human plasma; format: ADME, cell-free
[14] = Half life in rat brain homogenates; format: ADME, tissue-based; settings: brain homogenate
[15] = test system: Mus musculus; assay: Antinociceptive activity in C57Bl6 mouse assessed as time of peak effect at 0.5 mg/kg, iv by hot plate test; format: functional; summary of the method: as §4

Mu-type opioid receptor (Rattus norvegicus, UniProt P33535), sequence (P33535 whole entry): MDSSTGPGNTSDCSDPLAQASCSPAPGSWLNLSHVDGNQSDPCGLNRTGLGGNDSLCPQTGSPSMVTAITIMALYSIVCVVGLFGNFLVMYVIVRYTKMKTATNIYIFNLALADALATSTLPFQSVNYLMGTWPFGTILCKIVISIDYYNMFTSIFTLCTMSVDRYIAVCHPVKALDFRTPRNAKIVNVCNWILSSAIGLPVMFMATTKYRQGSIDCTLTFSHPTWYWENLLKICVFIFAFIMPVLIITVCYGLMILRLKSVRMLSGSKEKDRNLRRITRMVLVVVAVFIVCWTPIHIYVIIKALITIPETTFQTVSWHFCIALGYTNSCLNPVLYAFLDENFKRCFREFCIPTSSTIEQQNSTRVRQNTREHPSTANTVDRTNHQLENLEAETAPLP
Mu-type opioid receptor (Cavia porcellus, UniProt P97266), sequence (P97266 whole entry): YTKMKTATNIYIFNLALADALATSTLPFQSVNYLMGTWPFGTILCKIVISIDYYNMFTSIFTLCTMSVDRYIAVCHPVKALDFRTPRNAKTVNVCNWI
Delta-type opioid receptor (Rattus norvegicus, UniProt P33533), sequence (P33533 whole entry): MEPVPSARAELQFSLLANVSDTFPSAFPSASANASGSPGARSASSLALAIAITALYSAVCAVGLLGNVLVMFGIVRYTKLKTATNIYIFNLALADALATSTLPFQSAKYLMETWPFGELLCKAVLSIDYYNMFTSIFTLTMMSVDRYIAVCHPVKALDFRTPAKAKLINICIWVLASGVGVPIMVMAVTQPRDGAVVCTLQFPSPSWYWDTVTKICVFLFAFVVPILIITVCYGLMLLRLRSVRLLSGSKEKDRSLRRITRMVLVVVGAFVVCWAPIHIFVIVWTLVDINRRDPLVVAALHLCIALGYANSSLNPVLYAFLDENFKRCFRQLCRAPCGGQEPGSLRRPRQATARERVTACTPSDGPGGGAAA
Delta-type opioid receptor (Mus musculus, UniProt P32300), sequence (P32300 whole entry): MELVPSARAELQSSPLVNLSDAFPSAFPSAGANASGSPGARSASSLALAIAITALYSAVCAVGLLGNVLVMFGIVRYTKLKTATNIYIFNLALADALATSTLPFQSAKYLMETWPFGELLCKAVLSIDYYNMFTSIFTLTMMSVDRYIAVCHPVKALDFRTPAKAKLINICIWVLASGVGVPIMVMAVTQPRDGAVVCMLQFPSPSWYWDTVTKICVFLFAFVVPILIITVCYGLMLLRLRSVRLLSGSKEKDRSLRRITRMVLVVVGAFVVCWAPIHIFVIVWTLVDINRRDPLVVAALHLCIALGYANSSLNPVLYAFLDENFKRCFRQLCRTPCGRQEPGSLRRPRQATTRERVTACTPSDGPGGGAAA

SMILES	MPE [1]	Activity [2]	ED50 [2]	IC50 [3]	MPE [4]	Ki [5]	Activity [6]	ED50 [6]	Activity [7]	IC50 [8]	Stability [9]	Ki [10]	Activity [11]	Time [12]	half-life [13]	half-life [14]	Time [15]
Cc1cc(O)cc(C)c1C[C@H](N)C(=O)N[C@H](CCCNC(=N)N)C(=O)N[C@@H](Cc1ccccc1)C(=O)N[C@@H](Cc1cn([C@@H]2O[C@H](CO)[C@@H](O)[C@H](O)[C@H]2O)nn1)C(N)=O	40%	Dose-dependent effect	0.31 mg/kg	2.75 nM	40%	0.203 nM	Dose-dependent effect	0.34 mg/kg	tde	1.46 nM	Stable	11.9 nM	tde	60 min	–	–	–
NCCCC[C@H](NC(=O)[C@H](Cc1ccccc1)NC(=O)[C@@H](CCCN=C(N)N)NC(=O)[C@@H](N)Cc1ccc(O)cc1)C(N)=O	–	–	–	–	–	–	–	–	–	254 nM	–	–	–	–	–	–	–
Cc1cc(O)cc(C)c1C[C@H](N)C(=O)N[C@H](CCCNC(=N)N)C(=O)N[C@@H](Cc1ccccc1)C(=O)N[C@@H](Cc1ccc(OCc2cn([C@@H]3O[C@H](CO)[C@H](O)[C@H](O)[C@H]3O)nn2)cc1)C(N)=O (H-[Dmt][dR]FY(X1)-NH2)	–	–	–	6 nM	–	0.286 nM	–	–	–	2.3 nM	–	22.2 nM	–	–	–	–	–
Cc1cc(O)cc(C)c1C[C@H](N)C(=O)N[C@H](CCCNC(=N)N)C(=O)N[C@@H](Cc1ccccc1)C(=O)N[C@@H](COCc1cn([C@@H]2O[C@H](CO)[C@H](O)[C@H](O)[C@H]2O)nn1)C(N)=O (H-[Dmt][dR]FS(X1)-NH2)	–	–	–	4.9 nM	–	0.112 nM	–	–	–	0.35 nM	–	6.36 nM	–	–	–	–	–
N=C(N)NCCC[C@@H](NC(=O)[C@@H](N)Cc1ccc(OCc2cn([C@@H]3O[C@H](CO)[C@H](O)[C@H](O)[C@H]3O)nn2)cc1)C(=O)N[C@@H](Cc1ccccc1)C(=O)N[C@@H](CCCCN)C(N)=O	–	–	–	1990 nM	–	38.4 nM	–	–	–	1180 nM	–	> 5000 nM	–	–	–	–	–
Cc1cc(O)cc(C)c1C[C@H](N)C(=O)N1CCC[C@H]1C(=O)N[C@@H](Cc1ccccc1)C(=O)N[C@@H](Cc1ccccc1)C(N)=O	–	–	–	–	–	–	–	–	–	–	–	–	–	–	53 min	39.5 min	–
Cc1cc(O)cc(C)c1C[C@H](N)C(=O)N[C@H](CCCNC(=N)N)C(=O)N[C@@H](Cc1ccccc1)C(=O)N[C@@H](CCCCN)C(N)=O	40%	Dose-dependent effect	0.25 mg/kg	–	40%	–	Dose-dependent effect	0.17 mg/kg	tde	–	–	–	tde	60 min	–	–	–
Cc1cc(O)cc(C)c1C[C@H](N)C(=O)N[C@H](CCCNC(=N)N)C(=O)N[C@@H](Cc1ccccc1)C(=O)N[C@@H](Cc1cn([C@@H]2O[C@H](CO)[C@H](O)[C@H](O)[C@H]2O)nn1)C(N)=O	40%	Dose-dependent effect	0.4 mg/kg	1.98 nM	40%	0.222 nM	Dose-dependent effect	0.27 mg/kg	tde	0.66 nM	Stable	15.6 nM	tde	60 min	–	–	60 min
